This is one part of a sample in which hits are shown more often than they occur.
Dynein transport – inhibitors of GR-EGFP nuclear translocation, primary screen, dynein cargo transport inhibitor project, imaging, high-content, 3617.4 mouse cells. test concentration mostly 20 µM; stimulated with dexamethasone, 1 µM; active compounds read low. AID 1381, 2008. actives 0.47% (n = 220,000). z-score, hits read low;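 active = plate z-score of nuclear minus cytoplasmic receptor signal below a set negative limit, without overly bright fluorescence or cell loss, cut at about -3.5 in these data, passing the limit was not always enough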;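 note: z-score of nuclear minus cytoplasmic ring GR-EGFP intensity difference per well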
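Buffer or medium: tetracycline-free induction medium containing charcoal-stripped FBS / Reagent: dexamethasone agonist, 1.0 µM final, for 30 min / Technique: automated 10x imaging of fixed Hoechst-stained cells / Times: induction 48 h, compound 1 h, agonist 30 min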
T cruzi repl – inhibitors of intracellular T. cruzi growth, primary screen, luminescence, NIH3T3 host cells | inhibition, % (no concentration beside the values) | actives 1.4% (n = 300,000) | T. cruzi beta-gal in NIH3T3, 90 h;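 active = mean inhibition across valid replicates above about 55%, limit read from the data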;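 note: signal also drops with host cell toxicity which is not excluded here; higher percent means less beta-gal luminescence so fewer parasites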
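System – NIH/3T3 host cells with β-galactosidase reporter T. cruzi · Doses – single 50 nL compound addition per well in DMSO · Reagent – 5000 T. cruzi trypomastigotes/well · Medium – Low-serum DMEM with 2% FBS · Timing – ≥90 h infection period, 3 h prior cell attachment · Evaluation – parasite load inhibition, % · Technique – GalScreen luminescence, 60 min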
L major viab – Leishmania major promastigote growth inhibition, primary screen. inhibition, % at 10 µM. actives 9% (n = 200,000). Leishmania major promastigotes, resazurin fluorescence viability. AID 1063, 2008; in the data active = inhibition above about 50%;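 note: promastigotes grown with compound for 44 hours at 28 °C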
CHOP inhibitor – inhibitors of CHOP promoter induction, primary screen, cell-based, unfolded protein response, luciferase reporter | CHO-K1 CHOP-promoter luciferase, tunicamycin-induced, 15-18 h | inhibition, % at 10 µM | actives 3.8% (n = 220,000) | AID 2732, 2010;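 active = compounds that reduced the stress-induced luciferase reporter signal by more than about 70% of percent inhibition, limit read from the data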
UPR XBP1 act – activators of adaptive XBP1 UPR arm, primary screen, cell-based, CHO-XBP1 luciferase reporter, luminescence, uHTS. AID 463104, 2010. actives 0.33% (n = 330,000). activation, % at 20 µM. IRE1-XBP1 UPR activation; percent of tunicamycin response, DMSO as zero;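 active = versus positive control, 20 µM dose yields 30% or more activation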
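Material: CHO-XBP1 cells stably carrying IRE1-XBP1-driven luciferase reporter / Amount: 1000 cells per well / Compound: 20 µM, 1% DMSO / Times: 6 h treatment, 37 °C / Detection: luciferase luminescence / Measure: % activation of reporter signal versus tunicamycin and DMSO controls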
CHOP UPR activ – activators of apoptotic CHOP UPR arm, primary screen, cell-based, CHO-CHOP luciferase reporter, luminescence, uHTS; UPR activation; percent of tunicamycin response over DMSO baseline; activation, % at 10 µM; actives 0.34% (n = 330,000);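 active = at 10 µM dose, activation of 40% or more, normalized to positive control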
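Assay system: CHO cells with stable CHOP pathway luciferase reporter; Buffer or medium: F12 plus 10% serum; Times: 16-18 h cell attachment, then 6 h compound exposure, 37 °C; Signal: luciferase luminescence; Read-out basis: percent activation relative to tunicamycin control; Control set: tunicamycin high control, DMSO low control.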
Numbers stand for hits; – = inactive; · = not tested or not shown.

SMILES	Dynein transport	T cruzi repl	L major viab	CHOP inhibitor	UPR XBP1 act	CHOP UPR activ
O=C(CN1CCN(C/C=C/c2ccccc2)CC1)NCc1ccccc1	–	–	63.3	–	–	–
Cc1cc(C)n(-c2nc(Nc3ccccc3)nc(-n3nc(C)cc3C)n2)n1	–	–	–	–	–	–
CC1(C)CC(=O)C2=C(C1)N(c1ccc(F)cc1)C(=O)CC2c1cccnc1 (stereo unspecified)	–	–	–	–	–	–
CCOc1ccc(CCNC(=O)COC(=O)c2ccco2)cc1OCC	–	–	56	–	–	–
COc1ccc(C(=O)C2CCCN(Cc3cnc(N4CCOCC4)s3)C2)cc1F (stereo unspecified)	–	–	·	–	–	–
COc1cc(/C=C/C(=O)c2cccc([N+](=O)[O-])c2)cc(OC)c1OC	–	–	100	–	–	–
C#CCOCCOCCOCCNc1nc(N2CCN(C(=O)CCCCCCCCCCNC(=O)[C@H]([C@@H](C)CC)n3cc(CCCCN=C(N)N)nn3)CC2)nc(N2CCN(C(=O)CCCCCCCCCCNC(=O)[C@H](CCCCN)n3cc(C[C@@H](C)CC)nn3)CC2)n1	·	·	·	·	39	–
COc1ccc(NS(=O)(=O)c2ccc(N3CCOCC3)c(NC(=O)c3ccc(OC)cc3)c2)cc1	–	–	82.2	–	–	–
Cc1csc(=O)n1CC(=O)OCC(=O)c1ccc(Br)cc1	·	–	·	·	–	–
CCCCNC(=S)N(C)/N=C/c1sc(N2CCCCC2)nc1-c1cccs1	–	–	96	–	–	–
COc1ccc(Cc2noc(CN3CCN(Cc4cccc(Cl)c4)CC3)n2)cc1OC	–	59.9	–	–	–	–
Cc1ccc(S(=O)(=O)N(C(=O)c2ccco2)c2cc3sc(=O)oc3c3ccccc23)cc1	–	–	98	–	–	–
CCCOc1ccc(CSc2nc3ccccc3[nH]2)cc1	–	–	–	75.9	–	–
CSc1ccc(C(=S)N2CCN(Cc3ccccc3)CC2)cc1	–	–	94	–	–	–
COc1ccc(C(CNC(=O)c2ccc(Br)o2)N2CCN(C)CC2)cc1 (stereo unspecified)	·	–	·	·	–	–
Cc1ccccc1S(=O)(=O)Cc1ccc(C(=O)NCCN2CCN(Cc3ccccc3)CC2)o1	–	60.7	–	–	–	–
O=C(/C=C/c1c[nH]c2ccccc12)c1cccc2ccccc12	–	–	–	87.0	–	–
Cc1ccc(-n2nc3c(=O)n(C(C)C(=O)NCCC4=CCCCC4)nc(C)c3c2C)cc1 (stereo unspecified)	·	–	·	·	–	–
O=C(/C=C/c1ccco1)Nc1ccc(-c2nc3ccccc3[nH]2)cc1	–	–	–	95.6	·	·
NS(=O)(=O)c1ccc(CNC(=O)c2cc(S(=O)(=O)N3CCOCC3)c(Cl)cc2Cl)cc1	·	·	·	·	–	–
C/C(=N\NC(=O)CN(c1ccccc1Br)S(C)(=O)=O)c1ccc2c(c1)OCCO2	–	–	51	–	–	–
COc1ccccc1C(=O)Nc1nnc(-c2ccc3c(c2)CCCC3)o1	–	–	–	80.4	–	–
CCOC(=O)C1=C(C)NC(SCC(=O)Nc2cc(C)on2)=C(C#N)C1c1cccs1 (stereo unspecified)	–	–	59.9	–	–	–
Cc1ccc(C(=O)Nc2nc(-c3ccco3)c(-c3ccco3)s2)o1	·	·	·	·	–	–
CCOC(=O)N1CCC(NC2CCCCCCC2)CC1	–	–	94	–	–	–
SMILES	Dynein transport	T cruzi repl	L major viab	CHOP inhibitor	UPR XBP1 act	CHOP UPR activ
COC(=O)c1ccc(C)c(NS(=O)(=O)c2ccc(OC)cc2)c1	–	–	–	–	–	–
COc1ccc(N2CCN(S(=O)(=O)CCNC(=O)COc3ccccc3C)CC2)cc1	·	–	·	·	–	–
CC(C)C(NC(=O)c1ccc(C(C)(C)C)cc1)C(=O)NCC(c1ccccc1)N(C)C (stereo unspecified)	–	–	·	–	–	–
CCOc1ccccc1-n1c(=O)c2ccccc2c2ccccc2c1=O	–	–	77	–	–	–
O=C(NCc1ccccc1)C1CCCC1	·	–	·	·	–	–
CCCCN(CCCC)S(=O)(=O)c1ccc(C(=O)Nc2nnc(COC)o2)cc1	–	–	–	–	–	–
c1ccc(-c2noc(CN3CCN(c4cnccn4)CC3)n2)cc1	–	–	–	–	–	–
C=CCn1c(N)c(C(=O)OC(C)CC)c2nc3ccccc3nc21 (stereo unspecified)	–	–	100	–	·	·
COc1ccc(Nc2nnc(-c3ccc(O)cc3)c3ccccc23)cc1	–	57	–	–	–	–
CCOc1ccc(/C(C)=N/NC(=O)c2nnn(-c3nonc3N)c2-c2cccs2)cc1	·	–	·	·	–	–
Cc1cccc(CN2CCN(C(=O)CCl)CC2)c1	–	–	100	–	–	–
FC(F)(F)c1ccc(/C=N/n2c(C3CCCCC3)n[nH]c2=S)cc1	·	–	·	·	–	–
CCC(=O)NC(=S)Nc1ccc(NC(=O)COc2ccc(Cl)cc2Cl)cc1	–	–	–	89.5	–	–
CCOC(=O)COc1ccc(S(=O)(=O)NCc2ccncc2)cc1	–	–	–	–	–	–
COc1ccccc1NS(=O)(=O)c1cccc(C(=O)N/N=C(\C)c2ccc(-n3ccnc3)cc2)c1	–	–	100	–	–	–
COC(=O)c1sc2nc(C)cc(-c3ccccc3)c2c1N	–	–	–	–	–	–
Cc1cc(C)nc(NNC(=O)c2ccccc2O)n1	–	–	–	–	–	–
CCOc1ccccc1C(=O)Nc1ccccc1-c1ccccc1	–	–	72.6	–	–	–
COc1ccc(C(=O)CSc2nnc(-c3cc4ccccc4cc3O)n2Cc2ccco2)cc1	–	–	68.8	–	–	–
O=C(Nc1nc2c(Br)cc(Br)cc2c(=O)s1)C1CCC1	–	–	·	90.5	–	–
Cc1ccc(C)c(CN2C(=O)COc3ccc(C(=O)c4ccccc4C(=O)O)cc32)c1	–	–	100	–	–	–
COc1ccc(C(=O)C2CCCN(Cc3cnc(N4CCOCC4)s3)C2)c(OC)c1 (stereo unspecified)	–	61	84	–	–	–
N=c1n(CCO)c2ccccc2n1Cc1ccc(Cl)cc1	–	–	–	–	–	–
CCOC(=O)c1cc2c(=O)n3ccccc3nc2n(CCOC)c1=NC(=O)c1c(-c2c(F)cccc2Cl)noc1C	–	·	67	–	–	–

Screens (PubChem)
